These results are taken from ChEMBL document CHEMBL3351368, “Biphenyl-4-carboxylic acid [2-(1H-indol-3-yl)-ethyl]-methylamide (CA224), a nonplanar analogue of fascaplysin, inhibits Cdk4 and tubulin polymerization: evaluation of in vitro and in vivo anticancer activity” (J Med Chem, 2014).

What is called inhibition is the percentage by which the read-out fell short of the control.

Calls of active or inactive are those of the source. No cut-off for these calls is given here.

The test system of data set [1] is A549. Briefly: Cell cycle arrest in human A549 cells assessed as accumulation of cells at G0/G1 phase at IC50 concentration after 24 hrs by flow cytometry (reference value: 49%). Format: functional.
For another data set, the system named is MiaPaCa. Briefly: Induction in Cdk1 level in p53His273 mutant, pRb+ human MiaPaCa cells at IC50 concentration after 48 hrs by Western blot analysis. The class given is functional. (In general: In western blotting, separated proteins are transferred to a membrane and probed.)
The target of data set [2] is T1, Tubulin (Homo sapiens) (UniProt P68371+Q9H4B7+P0DPH7+P68366+Q13509+Q71U36+P04350+Q3ZCM7+P07437+P68363+Q9BQE3+Q6PEY2+Q13885+Q9BVA1+Q9BUF5). Briefly: Inhibition of tubulin (unknown origin) polymerization assessed as decrease in Vmax measured by spectrophotometry. The class given is protein-complex assay. The gist of the method: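 Purified tubulin polymerisation followed as absorbance increase over about 4000 s. Vmax (mOD/min) is taken as the read-out, with final polymer mass also noted. Compound is tested at 2.5, 5, 10 and 25 µM alongside untreated control, paclitaxel 10 µM (enhancer) and nocodazole 10 µM (inhibitor). Curves are the average of three independent experiments.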

Data set [3] has as its target T1, Tubulin (Homo sapiens). Briefly: Inhibition of tubulin polymerization in p53+, pRb+ human A549 cells assessed as paclitaxel-mediated polymerization treated simultaneously measured after 30 mins by Western blot analysis. The class given is cell-based.
A short description of data set [4]: Anticancer activity against p53 null, pRb+ human Calu1 cells assessed as reduction in colony formation efficiency at 3 uM after 24 hrs by visual count/crystal violet staining method. Conditions: Calu-1, 24 h. The class given is functional. The gist of the method:
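Long-term survival assay. A549 and Calu-1 cells treated with a range of concentrations, colonies counted, efficiency expressed as percent of colonies versus untreated cultures. Means and standard deviations of three independent experiments.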

Data set [5] concerns A549. Briefly: Induction of apoptosis in p53+, pRb+ human A549 cells assessed as fragmented nuclei/distrupted cell membrane after 24 hrs by DAPI staining-based flow cytometry. Format: functional.
The next data set concerns NCI-H460. Briefly: Induction of apoptosis in p53+, pRb+ human NCI-H460 cells assessed as fragmented nuclei/distrupted cell membrane after 24 hrs by DAPI staining-based flow cytometry. The class given is functional. Background: A flow cytometer gives signals particle by particle.
The next data set addresses CYP3A4 (Homo sapiens, UniProt P08684). Briefly: Inhibition of human recombinant CYP3A4 at 10 uM. Format: ADME.
Data set [6] can be described thus: Volume of distribution at steady state in BALB/c mouse at 1 mg/kg, iv. The settings on record: in vivo, read-out: Vdss. Format: ADME, organism-based. Also on record: dose 1 mg/kg, route intravenous. The method in brief:
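BALB/c mice given a single dose of 1.0 mg/kg IV or 10 mg/kg orally; plasma concentration followed over time and pharmacokinetic parameters derived from the time-concentration profile.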

The test system of another data set is Mus musculus. Briefly: Toxicity in human NCI-H460 cells xenografted in SCID mouse at 100 mg/kg, ip relative to untreated control. Also on record: dose 100 mg/kg, route intraperitoneal. The class given is organism-based. The settings on record: in vivo. The gist of the method:
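SCID female mice, 15-24 g, 6-8 weeks old, received 5.3 × 10^6 NCI-H460 cells subcutaneously on the dorsal side. Randomized at 4-6 mm tumors (about 6 days) into groups of 6 or 7, then dosed intraperitoneally for 9 consecutive days. Body weight recorded daily as percent of the start-of-treatment weight; >10% drop counted significant, >20% highly significant.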
Background: In xenograft studies the graft and the host belong to different species.

The nature of data set [7]: Cell cycle arrest in SV-40 large T-antigen transformed human WI38 cells assessed as accumulation of cells at subG1 phase by flow cytometry. The class given is functional, cell-based. The settings on record: WI-38.
Data set [8] deals with A549. Briefly: Induction of p21 level in p53+, pRb+ human A549 cells at IC50 concentration after 24 hrs by Western blot analysis.
In the next data set the test system is LS174T. Briefly: Reduction cyclin B1 level in p53+, pRb+ human LS 174T cells at IC50 concentration after 24 hrs by Western blot analysis.

Sequence of CYP3A4 (P08684 whole entry): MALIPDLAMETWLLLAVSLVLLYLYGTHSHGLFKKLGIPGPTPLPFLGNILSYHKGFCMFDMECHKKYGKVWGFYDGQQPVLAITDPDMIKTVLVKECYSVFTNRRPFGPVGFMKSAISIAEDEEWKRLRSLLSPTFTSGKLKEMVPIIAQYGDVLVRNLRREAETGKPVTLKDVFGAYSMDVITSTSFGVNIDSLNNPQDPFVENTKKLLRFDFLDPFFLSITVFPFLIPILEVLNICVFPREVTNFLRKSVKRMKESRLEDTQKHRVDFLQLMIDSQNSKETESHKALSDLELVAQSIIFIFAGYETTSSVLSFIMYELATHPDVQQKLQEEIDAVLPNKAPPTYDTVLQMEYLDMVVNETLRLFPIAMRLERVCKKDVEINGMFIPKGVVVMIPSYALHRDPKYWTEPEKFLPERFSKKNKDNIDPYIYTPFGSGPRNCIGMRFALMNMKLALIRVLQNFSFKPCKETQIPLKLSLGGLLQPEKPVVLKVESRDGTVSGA

Take `CN(CCc1c[nH]c2ccccc12)C(=O)c1ccc(-c2ccccc2)cc1`: the Activity was 3% in the data set on A549 [1], “Dose-dependent effect” with A549 [5], “Dose-dependent effect” in the data set with NCI-H460 and “Non-toxic” in the data set on Mus musculus. In addition, the outcome (in the data set on MiaPaCa; in [7]; in the data set on A549 [8]) was Active. Also, the inhibition result on Tubulin (Homo sapiens) [2] and on Tubulin (Homo sapiens) [3] was “Dose-dependent effect” in each case. Besides, the inhibition at 3 µM in data set [4] came out at 50%. Besides, the inhibition at 10 µM at CYP3A4 was determined as 50%. In addition, in data set [6], the Vd turned out to be 1.76 L/kg. Besides, the inhibition result with LS174T is “Active”.
